From ChEMBL document CHEMBL4627401, “Structure Optimization of Gatastatin for the Development of γ-Tubulin-Specific Inhibitor” (ACS Med Chem Lett, 2020)
The source made the active and inactive calls. The rule behind the calls is not given here.

Experiments:
HeLa [1] = experiment: Inhibition of gamma-tubulin in human HeLa cells assessed as abnormal spindle formation at 30 uM incubated for 24 hrs by immunofluorescence microscopy analysis relative to control; type: cell-based
Summary of the method: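 Exponentially growing HeLa cells were treated with 30 μM for 24 h, then spindle morphology was classified as normal bipolar, bipolar with misaligned chromosomes, or multipolar. More than 100 cells were scored per experiment. Mean ± SD, three independent experiments, with DMSO as control.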

HeLa [2] = experiment: Cytotoxicity against human HeLa cells assessed as reduction in cell viability incubated for 48 hrs by WST8 cells; type: functional, cell-based
Summary of the method: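 HeLa cells were exposed to a range of concentrations for 48 h. Growth was read by WST-8 cell counting, and IC50 values were calculated from the resulting curves.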

Sus scrofa domesticus [3] = species: Sus scrofa domesticus; experiment: Inhibition of porcine brain tubulin polymerization assessed as residual tubulin polymerization at 30 uM in presence of 0.8 M glutamate incubated for 30 mins by SDS-PAGE analysis (reference value: 84.8 +/- 9.9 %)
Summary of the method: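 Polymer was separated by ultracentrifugation (200,000g, 10 min, 25 °C), tubulin measured by 10% SDS-PAGE densitometry and expressed as % polymerized. Mean ± SD, three independent experiments.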

HeLa [4] = experiment: Induction of microtubule depolymerization in human HeLa cells at 30 uM incubated for 24 hrs by immunofluorescence microscopy; type: functional, cell-based
Summary of the method: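 Interphase HeLa cells were treated for 24 h at 30 μM, then the MT network structure was examined by microscopy.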

HeLa [5] = experiment: Cytotoxicity against human HeLa cells assessed as cell viability at 100 uM incubated for 48 hrs by WST8 cells relative to control; type: functional; conditions: read-out: Activity
HeLa [6] = experiment: Induction of microtubule depolymerization in human HeLa cells at 100 nM incubated for 6 hrs by immunofluorescence microscopic method; type: functional, cell-based
HeLa [7] = experiment: Inhibition of gamma-tubulin nucleation in human HeLa cells at 30 uM incubated for 15 mins; type: cell-based
HeLa [8] = experiment: Inhibition of gamma-tubulin nucleation in human HeLa cells at 10 uM incubated for 15 mins; type: cell-based
Sus scrofa domesticus [9] = species: Sus scrofa domesticus; experiment: Induction of porcine brain tubulin polymerization at 10 uM in presence of 0.2 M glutamate incubated for 30 mins by SDS-PAGE analysis (reference value: 36.3 +/- 8.1 %)
HeLa [10] = experiment: Inhibition of gamma-tubulin nucleation in human HeLa cells at 100 uM incubated for 15 mins; type: cell-based
Homo sapiens = species: Homo sapiens; experiment: Inhibition of human gamma tubulin assessed as reduction in GTP binding to gamma-tubulin at 50 uM incubated for 15 mins by alpha-[32P]-GTP binding assay
HeLa [11] = experiment: Inhibition of gamma-tubulin nucleation in human HeLa cells at 0.3 uM incubated for 15 mins; type: cell-based
HeLa [12] = experiment: Inhibition of gamma-tubulin in human HeLa cells assessed as abnormal spindle formation incubated for 24 hrs by immunofluorescence microscopy analysis; type: cell-based
HeLa [13] = experiment: Inhibition of gamma-tubulin in human HeLa cells assessed as abnormal spindle formation at 1 uM incubated for 24 hrs by immunofluorescence microscopy analysis relative to control; type: cell-based

Structure (SMILES): COc1cc(-c2coc3cc(OCc4ccccc4)c(O)cc3c2=O)c(OC)c2c1OC(C)(C)O2
- inhibition (HeLa [1]): inactive
- IC50 (HeLa [2]): > 13 µM
- Activity (Sus scrofa domesticus [3]): 69 to 92%
- Activity (HeLa [4]): inactive

Structure (SMILES): COc1cc(-c2coc3cc(OCc4ccccc4)c(OC4CCCCO4)cc3c2=O)c(OC)c2c1OC(C)(C)O2 (centres undefined)
- inhibition (HeLa [1]): inactive
- IC50 (HeLa [2]): > 100 µM
- Activity (Sus scrofa domesticus [3]): 69 to 92%
- Activity (HeLa [4]): inactive
- viability at 100 µM (HeLa [5]): 101%

Structure (SMILES): COc1cc2c(c(OC)c1OC)-c1ccc(OC)c(=O)cc1[C@@H](NC(C)=O)CC2
- Activity (HeLa [6]): Active

Structure (SMILES): COc1cc(-c2coc3cc(OCc4ccccc4)c(OCc4ccccc4)cc3c2=O)c(OC)c2c1OC(C)(C)O2
- inhibition (HeLa [1]): inactive
- IC50 (HeLa [2]): > 100 µM
- Activity (Sus scrofa domesticus [3]): 69 to 92%
- Activity (HeLa [4]): inactive
- viability at 100 µM (HeLa [5]): 102%

Structure (SMILES): COc1cc(-c2coc3cc(OCc4ccccc4)c(O)cc3c2=O)c(OC)c2c1OCO2
- IC50 (HeLa [2]): 5.8 µM
- inhibition (HeLa [7]): Active
- Activity (Sus scrofa domesticus [3]): 69 to 92%
- Activity (HeLa [4]): inactive

Structure (SMILES): COc1cc2c(=O)c(-c3cc(OC)c(OC)c(OC)c3OC)coc2cc1OCc1ccccc1
- inhibition (HeLa [1]): 65%
- IC50 (HeLa [2]): > 100 µM
- inhibition (HeLa [7]): Active
- inhibition (HeLa [8]): inactive
- Activity (Sus scrofa domesticus [3]): 69 to 92%
- Activity (HeLa [4]): inactive
- viability at 100 µM (HeLa [5]): 77.3%

Structure (SMILES): CC(=O)O[C@H]1C(=O)[C@@]2(C)[C@H]([C@H](OC(=O)c3ccccc3)[C@]3(O)C[C@H](OC(=O)[C@H](O)[C@@H](NC(=O)c4ccccc4)c4ccccc4)C(C)=C1C3(C)C)[C@]1(OC(C)=O)CO[C@@H]1C[C@@H]2O
- Activity (Sus scrofa domesticus [9]): 91.6%
- Activity (HeLa [6]): Active

Structure (SMILES): COc1cc(-c2coc3cc(OCc4ccccc4)c(OC4CCCCO4)cc3c2=O)c(OC)c2c1OCO2 (centres undefined)
- IC50 (HeLa [2]): > 100 µM
- inhibition (HeLa [10]): inactive
- Activity (Sus scrofa domesticus [3]): 69 to 92%
- Activity (HeLa [4]): inactive
- viability at 100 µM (HeLa [5]): 99.1%

Structure (SMILES): COc1cc2c(=O)c(-c3cc(OC)c4c(c3OC)OCO4)coc2cc1OCc1ccccc1
- inhibition (HeLa [1]): Active
- IC50 (HeLa [2]): 10.5 µM
- inhibition (HeLa [7]): Active
- inhibition (HeLa [8]): inactive
- inhibition (Homo sapiens): Active
- Activity (Sus scrofa domesticus [3]): 69 to 92%
- Activity (HeLa [4]): inactive

Structure (SMILES): C#CCOc1cc2c(=O)c(-c3cc(OC)c4c(c3OC)OCO4)coc2cc1OCc1ccccc1
- IC50 (HeLa [2]): 0.8 µM
- inhibition (HeLa [7]): Active
- inhibition (HeLa [11]): Active
- inhibition (HeLa [12]): Dose-dependent effect
- inhibition (HeLa [13]): Active
- inhibition (Homo sapiens): Active
- Activity (Sus scrofa domesticus [3]): 69 to 92%
- Activity (HeLa [4]): inactive

Structure (SMILES): COc1cc2c(=O)c(-c3ccc4c(c3)OCO4)coc2cc1OCc1ccccc1
- inhibition (HeLa [1]): inactive
- IC50 (HeLa [2]): > 100 µM
- inhibition (HeLa [10]): inactive
- Activity (Sus scrofa domesticus [3]): 69 to 92%
- Activity (HeLa [4]): inactive
- viability at 100 µM (HeLa [5]): 101%

Structure (SMILES): C=CCOc1cc2c(=O)c(-c3cc(OC)c4c(c3OC)OC(C)(C)O4)coc2cc1OCc1ccccc1
- inhibition (HeLa [1]): inactive
- IC50 (HeLa [2]): > 100 µM
- Activity (Sus scrofa domesticus [3]): 69 to 92%
- Activity (HeLa [4]): inactive
- viability at 100 µM (HeLa [5]): 107%

Structure (SMILES): C=CCOc1cc2c(=O)c(-c3cc(OC)c4c(c3OC)OCO4)coc2cc1OCc1ccccc1
- IC50 (HeLa [2]): 9.9 µM
- inhibition (HeLa [7]): Active
- Activity (Sus scrofa domesticus [3]): 69 to 92%
- Activity (HeLa [4]): inactive

Structure (SMILES): COc1cc2c(=O)c(-c3cc(OC)c4c(c3OC)OC(C)(C)O4)coc2cc1OCc1ccccc1
- inhibition (HeLa [1]): inactive
- IC50 (HeLa [2]): > 100 µM
- inhibition (HeLa [10]): inactive
- Activity (Sus scrofa domesticus [3]): 69 to 92%
- Activity (HeLa [4]): inactive
- viability at 100 µM (HeLa [5]): 100%

Structure (SMILES): C#CCOc1cc2c(=O)c(-c3cc(OC)c4c(c3OC)OC(C)(C)O4)coc2cc1OCc1ccccc1
- inhibition (HeLa [1]): inactive
- IC50 (HeLa [2]): > 100 µM
- Activity (Sus scrofa domesticus [3]): 69 to 92%
- Activity (HeLa [4]): inactive
- viability at 100 µM (HeLa [5]): 102%

Structure (SMILES): COc1cc(-c2coc3cc(OCc4ccccc4)c(OCc4ccccc4)cc3c2=O)c(OC)c2c1OCO2
- IC50 (HeLa [2]): 1.1 µM
- inhibition (HeLa [7]): Active
- inhibition (HeLa [13]): Active
- Activity (Sus scrofa domesticus [3]): 69 to 92%
- Activity (HeLa [4]): inactive
